{
  "source": "ChEMBL document CHEMBL4765328",
  "about": "(Eur J Med Chem, 2020)",
  "key": {"[1]": {"test_system": "SEM cells", "assay": "Antiproliferative activity against human SEM cells assessed as inhibition of cell growth", "type": "functional, cell-based", "summary_of_the_method": "(§1)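 Compounds from 10 mM DMSO stocks; final DMSO ≤0.25%. Growth inhibition of cancer cell lines read from dose-response curves; IC50 as mean ± SEM of at least three independent experiments.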"}, "[2]": {"test_system": "Jurkat", "assay": "Antiproliferative activity against human Jurkat cells assessed as inhibition of cell growth", "type": "functional, cell-based", "summary_of_the_method": "as §1"}, "[3]": {"assay": "Inhibition of bovine brain tubulin polymerisation preincubated with compound followed by GTP addition and measured after 20 mins by turbidimetry based spectrophotometric method", "type": "tissue-based, Bos taurus", "summary_of_the_method": "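Bovine brain tubulin (10 µM) in glutamate buffer, preincubated with varying compound concentrations at 30 °C, then cooled to 0 °C. GTP added to 0.4 mM final, then warmed to 30 °C in a recording spectrophotometer. Assembly followed by turbidity at 350 nm.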"}, "[4]": {"test_system": "HeLa", "assay": "Induction of microtubule network depolymerization in human HeLa cells assessed as appearance of disorganised microtubules at 10 nM after 24 hrs by immunofluorescence staining based confocal microscopic analysis", "type": "cell-based", "summary_of_the_method": "(§2)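 HeLa cells treated 24 h at 10, 50 or 100 nM. They were then fixed in cold 4% formaldehyde for 15 min and stained with anti-β-tubulin for 2 h at room temperature. Alexa 488 secondary and DAPI counterstain followed; imaged by confocal microscopy at 20X.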"}, "[5]": {"test_system": "HeLa", "assay": "Induction of microtubule network depolymerization in human HeLa cells assessed as appearance of disorganised microtubules at 50 nM after 24 hrs by immunofluorescence staining based confocal microscopic analysis", "type": "cell-based", "summary_of_the_method": "as §2"}, "[6]": {"test_system": "HeLa", "assay": "Induction of cell cycle arrest in human HeLa cells assessed as accumulation at G2/M phase at 10 nM after 24 hrs by PI staining based flow cytometric analysis", "type": "functional", "summary_of_the_method": "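HeLa cells treated 24 h, then fixed in cold 70% ethanol. They were lysed with 0.1% Triton X-100 plus RNase A and stained with PI for flow cytometric DNA content. Means ± SEM of two independent experiments.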"}, "[7]": {"test_system": "HeLa", "assay": "Downregulation of BubR1 expression in human HeLa cells at 10 nM after 24 hrs by Western blot analysis", "type": "functional, cell-based", "summary_of_the_method": "(§3)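 HeLa cells treated 24 or 48 h, then washed in cold PBS and lysed in 0.1% Triton X-100/RNase A at 0 °C. Lysates were cleared at 15,000 x g. 10 µg protein was run on SDS-PAGE and blotted to PVDF, blocked in 5% BSA, and probed 2 h at room temperature with primary antibodies. HRP secondary and ECL detection followed; β-actin reprobe served as loading control.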"}, "[8]": {"test_system": "HeLa", "assay": "Downregulation of BubR1 expression in human HeLa cells at 10 nM after 48 hrs by Western blot analysis", "type": "functional, cell-based", "summary_of_the_method": "as §3"}, "[9]": {"test_system": "HeLa", "assay": "Induction of cell cycle arrest at G2/M phase in human HeLa cells assessed as increase in cyclin B1 expression after 24 to 48 hrs by Western blot analysis", "type": "functional, cell-based", "conditions": "dose 10-50 nM, time 24-48 hrs", "summary_of_the_method": "as §3"}, "[10]": {"test_system": "HeLa", "assay": "Induction of apoptosis in human HeLa cells assessed as viable cells at 10 nM measured after 24 hrs by Annexin V-FITC/propidium iodide staining based flow cytometry (reference value: 89.57 %)", "type": "functional", "conditions": "read-out: Activity"}, "[11]": {"test_system": "HeLa", "assay": "Induction of apoptosis in human HeLa cells assessed as early apoptotic cells at 10 nM measured after 24 hrs by Annexin V-FITC/propidium iodide staining based flow cytometry (reference value: 2.1 %)", "type": "functional"}, "[12]": {"test_system": "HeLa", "assay": "Induction of apoptosis in human HeLa cells assessed as viable cells at 10 nM measured after 48 hrs by Annexin V-FITC/propidium iodide staining based flow cytometry (reference value: 89.57 %)", "type": "functional", "conditions": "read-out: Activity"}, "[13]": {"test_system": "HeLa", "assay": "Induction of apoptosis in human HeLa cells assessed as late apoptotic cells at 10 nM measured after 48 hrs by Annexin V-FITC/propidium iodide staining based flow cytometry (reference value: 6.07 %)", "type": "functional"}, "[14]": {"test_system": "HeLa", "assay": "Induction of apoptosis in human HeLa cells assessed as necrotic cells at 10 nM measured after 48 hrs by Annexin V-FITC/propidium iodide staining based flow cytometry (reference value: 2.26 %)", "type": "functional"}, "[15]": {"test_system": "HeLa", "assay": "Induction of mitochondrial membrane potential loss in human HeLa cells assessed as cells with depolarized mitochondrial membrane at 10 nM after 24 hrs by JC-1 dye-based flow cytometric analysis (reference value: 5.7 %)", "type": "functional"}, "[16]": {"test_system": "HeLa", "assay": "Induction of mitochondrial membrane potential loss in human HeLa cells assessed as cells with polarized mitochondrial membrane at 10 nM after 48 hrs by JC-1 dye-based flow cytometric analysis (reference value: 94.3 %)", "type": "functional"}, "[17]": {"test_system": "HeLa", "assay": "Induction of apoptosis in human HeLa cells assessed as increase in PARP cleavage at 10 nM after 24 hrs by Western blot analysis", "type": "functional, cell-based", "summary_of_the_method": "as §3"}, "[18]": {"test_system": "HeLa", "assay": "Induction of apoptosis in human HeLa cells assessed as increase in PARP cleavage at 10 nM after 48 hrs by Western blot analysis", "type": "functional, cell-based", "summary_of_the_method": "as §3"}, "[19]": {"test_system": "HeLa", "assay": "Induction of apoptosis in human HeLa cells assessed as increase in bcl-2 phosphorylation at 10 nM after 24 hrs by Western blot analysis", "type": "functional, cell-based", "summary_of_the_method": "as §3"}, "[20]": {"test_system": "HeLa", "assay": "Induction of apoptosis in human HeLa cells assessed as increase in bcl-2 phosphorylation at 10 nM after 48 hrs by Western blot analysis", "type": "functional, cell-based", "summary_of_the_method": "as §3"}, "[21]": {"test_system": "HUVEC", "assay": "Antivascular activity against HUVEC assessed as inhibition of capillary like tube formation at 10 nM incubated for 1 hr by matrigel based assay", "type": "functional, cell-based", "conditions": "Homo sapiens", "summary_of_the_method": "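HUVECs used at passages 1–6 in M200 with low-serum growth supplement. 6 x 10^4 cells seeded on gelled Matrigel (37 °C, 30 min) and left 6 h to form tubes. Preformed networks then treated 1 h at 10 or 100 nM and photographed at five fields per well. Image analysis gave segment length, mesh area and number, covered area and branch points; three independent experiments.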"}, "[22]": {"test_system": "EO771", "assay": "Antitumor activity against mouse E0771 cells implanted in ip dosed C57BL/6 mouse assessed as reduction tumor growth administered every other day", "type": "functional, organism-based", "conditions": "dose 5-15 mg/kg", "summary_of_the_method": "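Seven-week-old female C57BL/6 mice received 4 x 10^5 E0771 cells orthotopically in the mammary fat pad and were randomized once tumors were palpable. Dosing was ip every other day at 5 or 15 mg/kg, with DMSO vehicle in 100 µL. Caliper volume was V=(D×d²)/2, and tumor weight was taken at endpoint; n=5/group. Analysis used two-way ANOVA with Bonferroni.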"}, "[23]": {"assay": "Cytotoxicity against mouse E0771 cells assessed as cell growth inhibition after 72 hrs by MTT assay", "type": "functional", "conditions": "EO771"}, "[24]": {"assay": "Toxicity in C57BL/6 mouse implanted with mouse E0771 cells assessed as reduction in body weight at 15 mg/kg, ip administered every other day", "type": "organism-based", "conditions": "in vivo", "summary_of_the_method": "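Seven-week-old female C57BL/6 mice received 4 × 10^5 E0771 cells orthotopically into the mammary fat pad. Once tumors were palpable, mice were randomized and given ip injections every other day (15 or 5 mg/kg, or vehicle DMSO; CA-4P 30 mg/kg as reference). Body weight was followed during treatment; n = 5 mice/group.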"}, "[25]": {"test_system": "HL-60", "assay": "Potency index, ratio […] for human HL-60 cells assessed as inhibition of cell growth", "type": "functional"}, "[26]": {"test_system": "Jurkat", "assay": "Potency index, ratio of CA-4 IC50 to compound IC50 for human Jurkat cells assessed as inhibition of cell growth", "type": "functional"}, "[27]": {"test_system": "SEM cells", "assay": "Potency index, ratio of CA-4 IC50 to compound IC50 for human SEM cells assessed as inhibition of cell growth", "type": "functional"}},
  "note": "The source made the active and inactive calls. The rule behind the calls is not given here.",
  "data": [
    {"smiles": "CCOc1ccc2c(C(=O)c3cc(OC)c(OC)c(OC)c3)c(N)oc2c1", "values": [
      {"measurement": "IC50", "setting": "[1]", "value": 0.31, "unit": "nM"},
      {"measurement": "IC50", "setting": "[2]", "value": 0.28, "unit": "nM"},
      {"measurement": "IC50", "setting": "[3]", "value": 370, "unit": "nM"},
      {"measurement": "Activity", "setting": "[4]", "value": "Active"},
      {"measurement": "Activity", "setting": "[5]", "value": "Active"},
      {"measurement": "Activity", "setting": "[6]", "value": "Active"},
      {"measurement": "Activity", "setting": "[7]", "value": "Active"},
      {"measurement": "Activity", "setting": "[8]", "value": "Active"},
      {"measurement": "Activity", "setting": "[9]", "value": "Dose-dependent effect"},
      {"measurement": "viability at 0.01 µM", "setting": "[10]", "value": 64.5, "unit": "%"},
      {"measurement": "Activity", "setting": "[11]", "value": 6.72, "unit": "%"},
      {"measurement": "viability at 0.01 µM", "setting": "[12]", "value": 31.3, "unit": "%"},
      {"measurement": "Activity", "setting": "[13]", "value": 23.53, "unit": "%"},
      {"measurement": "Activity", "setting": "[14]", "value": 21.63, "unit": "%"},
      {"measurement": "Activity", "setting": "[15]", "value": 24.3, "unit": "%"},
      {"measurement": "Activity", "setting": "[16]", "value": 45.3, "unit": "%"},
      {"measurement": "Activity", "setting": "[17]", "value": "Active"},
      {"measurement": "Activity", "setting": "[18]", "value": "Active"},
      {"measurement": "Activity", "setting": "[19]", "value": "Active"},
      {"measurement": "Activity", "setting": "[20]", "value": "Active"},
      {"measurement": "Activity", "setting": "[21]", "value": "Active"},
      {"measurement": "Activity", "setting": "[22]", "value": "Dose-dependent effect"},
      {"measurement": "GI50", "setting": "[23]", "value": 15.6, "unit": "nM"},
      {"measurement": "Activity", "setting": "[24]", "value": "Non-Toxic"},
      {"measurement": "Ratio IC50", "setting": "[25]", "value": 3},
      {"measurement": "Ratio IC50", "setting": "[26]", "value": 3},
      {"measurement": "Ratio IC50", "setting": "[27]", "value": 16}
    ]}
  ]
}
